Measurements taken from ChEMBL document CHEMBL2440012, “Design, synthesis and anticonvulsant properties of new N-Mannich bases derived from 3-phenylpyrrolidine-2,5-diones” (Bioorg Med Chem, 2013).
Activity calls are given as the source filed them. No cut-off for these calls is given here.

Columns and labels:
Mus musculus [1] = assay: Anticonvulsant activity in albino CF1 mouse assessed as assessed as protection against 6 Hz psychomotor seizure at 100 mg/kg, ip after 1 hr by minimal clonic seizure test; type: functional; conditions: route intraperitoneal
In short: (§1)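 Male CF-1 mice, groups of four, dosed ip in 0.5% methylcellulose/water suspension, then challenged by 6-Hz corneal stimulation at 32 mA (0.2 ms pulses, 3 s, constant current) at 0.25, 0.5, 1, 2 or 4 h; count of mice out of four protected from stunned posture/clonic seizure.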

Mus musculus [2] = assay: Anticonvulsant activity in albino CF1 mouse assessed as assessed as protection against 6 Hz psychomotor seizure at 100 mg/kg, ip after 4 hrs by minimal clonic seizure test; type: functional; conditions: route intraperitoneal; in short: as §1
Mus musculus [3] = assay: Anticonvulsant activity in albino CF1 mouse assessed as protection against subcutaneous pentylenetetrazole-induced convulsion at 300 mg/kg, ip measured after 4 hrs; type: functional, organism-based; design: dose 300 mg/kg
In short: (§2)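 Male CF-1 mice given ip suspension in 0.5% methylcellulose/water at 30, 100 and 300 mg/kg; MES, scPTZ (pentylenetetrazole 85 mg/kg sc, CD97 dose for clonic seizures ≥5 s) and rotarod (inability to hold balance 1 min in each of three trials) assessed at 0.5 and 4 h; value is minimum dose active in half or more animals.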

Mus musculus [4] = assay: Anticonvulsant activity against 6 Hz psychomotor seizure in ip dosed albino CF1 mouse by minimal clonic seizure test; type: functional
Mus musculus [5] = assay: Neurotoxicity in ip dosed albino CF1 mouse assessed as time to peak effect by rotorod test; type: toxicity, organism-based; conditions: in vivo
Rattus norvegicus [6] = assay: Anticonvulsant activity in albino Sprague-Dawley rat assessed as protection against maximal electroshock-induced seizures at 30 mg/kg, po measured after 1 hr; type: functional
In short: (§3)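 Male Sprague-Dawley rats, four per group, dosed p.o. at 30 mg/kg in 0.5% methylcellulose/water suspension; MES test at 0.25, 0.5, 1, 2 and 4 h, motor impairment examined in parallel; number of rats out of four protected.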

Mus musculus [7] = assay: Anticonvulsant activity in albino CF1 mouse assessed as assessed as protection against 6 Hz psychomotor seizure at 100 mg/kg, ip after 2 hrs by minimal clonic seizure test; type: functional; conditions: route intraperitoneal; in short: as §1
Mus musculus [8] = assay: Anticonvulsant activity in albino CF1 mouse assessed as protection against maximal electroshock-induced seizures at 300 mg/kg, ip measured after 4 hrs; type: functional, organism-based; design: dose 300 mg/kg; in short: as §2
Mus musculus [9] = assay: Anticonvulsant activity against 6 Hz psychomotor seizure in ip dosed albino CF1 mouse assessed as time to peak effect by minimal clonic seizure test; type: functional
Rattus norvegicus [10] = assay: Anticonvulsant activity in albino Sprague-Dawley rat assessed as protection against maximal electroshock-induced seizures at 30 mg/kg, po measured after 4 hrs; type: functional; in short: as §3
Rattus norvegicus [11] = assay: Anticonvulsant activity in albino Sprague-Dawley rat assessed as protection against maximal electroshock-induced seizures at 30 mg/kg, po measured after 2 hrs; type: functional; in short: as §3
Mus musculus [12] = assay: Anticonvulsant activity in albino CF1 mouse assessed as assessed as protection against 6 Hz psychomotor seizure at 100 mg/kg, ip after 0.25 hr by minimal clonic seizure test; type: functional; conditions: route intraperitoneal; in short: as §1
Mus musculus [13] = assay: Anticonvulsant activity in albino CF1 mouse assessed as assessed as protection against 6 Hz psychomotor seizure at 100 mg/kg, ip after 0.5 hr by minimal clonic seizure test; type: functional; conditions: route intraperitoneal; in short: as §1
Mus musculus [14] = assay: Neurotoxicity in albino CF1 mouse assessed as minimum motor impairment at 300 mg/kg, ip measured after 4 hrs by rotorod test; type: toxicity, organism-based; design: dose 300 mg/kg, route intraperitoneal; conditions: in vivo; in short: as §2
Mus musculus [15] = assay: Anticonvulsant activity in albino CF1 mouse assessed as protection against subcutaneous pentylenetetrazole-induced convulsion at 300 mg/kg, ip measured after 0.5 hrs; type: functional, organism-based; design: dose 300 mg/kg; in short: as §2
Rattus norvegicus [16] = assay: Anticonvulsant activity in albino Sprague-Dawley rat assessed as protection against maximal electroshock-induced seizures at 30 mg/kg, po measured after 0.25 hr; type: functional; in short: as §3
Rattus norvegicus [17] = assay: Anticonvulsant activity in albino Sprague-Dawley rat assessed as protection against maximal electroshock-induced seizures at 30 mg/kg, po measured after 0.5 hr; type: functional; in short: as §3
Mus musculus [18] = assay: Neurotoxicity in albino CF1 mouse assessed as minimum motor impairment at 300 mg/kg, ip measured after 0.5 hr by rotorod test; type: toxicity, organism-based; design: dose 300 mg/kg, route intraperitoneal; conditions: in vivo; in short: as §2
Mus musculus [19] = assay: Anticonvulsant activity in albino CF1 mouse assessed as protection against maximal electroshock-induced seizures at 300 mg/kg, ip measured after 0.5 hr; type: functional, organism-based; design: dose 300 mg/kg; in short: as §2
Mus musculus [20] = assay: Neurotoxicity in ip dosed albino CF1 mouse assessed as minimum motor impairment in half or more animals measured after 0.5 hrs by rotorod test; type: toxicity, organism-based; conditions: in vivo; in short: as §2
Mus musculus [21] = assay: Anticonvulsant activity in ip dosed albino CF1 mouse assessed as protection against subcutaneous pentylenetetrazole-induced convulsion in half or more animals measured after 0.5 hr; type: functional; conditions: albino CF1, 0.5 h, read-out: MED; in short: as §2
Mus musculus [22] = assay: Anticonvulsant activity in ip dosed albino CF1 mouse assessed as protection against subcutaneous pentylenetetrazole-induced convulsion in half or more animals measured after 4 hrs; type: functional; conditions: albino CF1, 4 h, read-out: MED; in short: as §2
[23] = Neurotoxicity in ip dosed albino CF1 mouse by rotorod test; type: toxicity, organism-based; conditions: in vivo
Rattus norvegicus [24] = assay: Anticonvulsant activity in ip dosed albino rat assessed as protection against pilocarpine-induced status epilepticus measured 0.5 hrs post first stage 3 seizure; type: functional
In short: (§4)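 Male Sprague-Dawley rats (150–180 g) dosed ip, followed by challenge dose of pilocarpine; compound given relative to first stage III seizure (time zero or 0.5 h); outcome scored as protection or no protection, plus body-weight change 24 h after first stage III seizure.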

Mus musculus [25] = assay: Protection index, ratio of TD50 for neurotoxicity in ip dosed albino CF1 mouse by rotorod test to ED50 for anticonvulsant activity in ip dosed albino CF1 mouse by 6 Hz psychomotor seizure test; type: functional
Mus musculus [26] = assay: Anticonvulsant activity in ip dosed albino CF1 mouse assessed as protection against maximal electroshock-induced seizures in half or more animals measured after 0.5 hr; type: functional; conditions: read-out: MED; in short: as §2
Rattus norvegicus [27] = assay: Anticonvulsant activity in albino rat assessed as protection against pilocarpine-induced status epilepticus at 400 mg/kg, ip measured 0.5 hrs post first stage 3 seizure; type: functional, organism-based; design: dose 400 mg/kg; in short: as §4
Cytochrome P450 3A4 [28] = molecular target: T1, Cytochrome P450 3A4 (Homo sapiens, UniProt P08684); assay: Inhibition of CYP3A4 (unknown origin) using 200 uM testosterone as substrate assessed as formation of 6-beta-OH-testosterone relative to control; type: ADME
Cytochrome P450 3A4 [29] = molecular target: T1, Cytochrome P450 3A4; assay: Inhibition of CYP3A4 (unknown origin) using 50 uM testosterone as substrate assessed as formation of 6-beta-OH-testosterone relative to control; type: ADME
Rattus norvegicus [30] = assay: Anticonvulsant activity in po dosed albino Sprague-Dawley rat assessed as protection against maximal electroshock-induced seizures; type: functional
[31] = Neurotoxicity in po dosed albino Sprague-Dawley rat assessed as minimum motor impairment by rotorod test; type: toxicity, organism-based; conditions: in vivo
Rattus norvegicus [32] = assay: Protection index, ratio of TD50 for neurotoxicity in po dosed albino Sprague-Dawley rat by rotorod test to ED50 for anticonvulsant activity in po dosed albino Sprague-Dawley rat by scPTZ test; type: functional
In short: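 Male Sprague-Dawley rats, compound suspended in 0.5% methylcellulose/water and given orally; tested at the time of peak effect. scPTZ: 70 mg/kg pentylenetetrazole sc; the end-point is clonic seizures lasting at least 5 s. Rotarod: motor impairment is failure to keep balance for 1 min in each of three trials. Groups of at least eight rats received several doses until at least three points fell within 10–90% effect. ED50, TD50 and 95% confidence intervals were derived by regression; PI = TD50/ED50.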

Rattus norvegicus [33] = assay: Neurotoxicity in po dosed albino Sprague-Dawley rat assessed as time to peak effect by rotorod test; type: toxicity, organism-based; conditions: in vivo
Rattus norvegicus [34] = assay: Anticonvulsant activity against […] subcutaneous pentylenetetrazole-induced convulsion in po dosed albino Sprague-Dawley rat assessed as time to peak effect; type: functional
Rattus norvegicus [35] = assay: Anticonvulsant activity against maximal electroshock-induced seizures in po dosed albino Sprague-Dawley rat assessed as time to peak effect; type: functional
Mus musculus [36] = assay: Toxicity in albino CF1 mouse assessed as diarrhea at 300 mg/kg, ip measured after 4 hrs by rotorod test; type: organism-based; design: dose 300 mg/kg, route intraperitoneal; conditions: in vivo
Mus musculus [37] = assay: Anticonvulsant activity in ip dosed albino CF1 mouse assessed as protection against maximal electroshock-induced seizures in half or more animals measured after 4 hrs; type: functional; conditions: read-out: MED; in short: as §2

T1 sequence (P08684 whole entry): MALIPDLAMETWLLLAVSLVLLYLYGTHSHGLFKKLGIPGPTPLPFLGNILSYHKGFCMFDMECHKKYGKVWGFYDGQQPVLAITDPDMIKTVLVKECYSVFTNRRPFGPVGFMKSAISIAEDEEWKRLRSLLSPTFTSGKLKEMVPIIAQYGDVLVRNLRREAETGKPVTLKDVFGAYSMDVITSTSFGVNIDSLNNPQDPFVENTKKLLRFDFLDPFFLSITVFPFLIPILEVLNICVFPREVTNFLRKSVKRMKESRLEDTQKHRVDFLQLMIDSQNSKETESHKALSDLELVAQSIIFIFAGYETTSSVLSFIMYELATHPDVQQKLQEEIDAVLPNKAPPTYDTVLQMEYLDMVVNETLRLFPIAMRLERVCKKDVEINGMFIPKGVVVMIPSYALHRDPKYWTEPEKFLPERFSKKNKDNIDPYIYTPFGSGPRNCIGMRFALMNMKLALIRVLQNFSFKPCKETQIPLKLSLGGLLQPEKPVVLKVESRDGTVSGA

| Structure (SMILES) | Activity (Mus musculus [1]) | Activity (Mus musculus [2]) | Activity (Mus musculus [3]) | ED50 (Mus musculus [4]) | Time (Mus musculus [5]) | Activity (Rattus norvegicus [6]) | Activity (Mus musculus [7]) | Activity (Mus musculus [8]) | Time (Mus musculus [9]) | Activity (Rattus norvegicus [10]) | Activity (Rattus norvegicus [11]) | Activity (Mus musculus [12]) | Activity (Mus musculus [13]) | Activity (Mus musculus [14]) | Activity (Mus musculus [15]) | Activity (Rattus norvegicus [16]) | Activity (Rattus norvegicus [17]) | Activity (Mus musculus [18]) | Activity (Mus musculus [19]) | minimal effective dose (Mus musculus [21]) | other results |
| --- | --- | --- | --- | --- | --- | --- | --- | --- | --- | --- | --- | --- | --- | --- | --- | --- | --- | --- | --- | --- | --- |
| O=C1CC(c2ccccc2)C(=O)N1CN1CCN(c2ncccn2)CC1 (racemic) | 50% | 0% | inactive | 103 mg/kg | 1 h | inactive | 50% | inactive | 1 h | inactive | inactive | 75% | 50% | Non-toxic | inactive | inactive | inactive | Non-toxic | inactive |  |  |
| O=C1CC(c2ccccc2)C(=O)N1CN1CCOCC1 (racemic) | 25% | 0% |  | 77.2 mg/kg | 0.25 h | inactive | 0% | inactive | 0.25 h | inactive | inactive | 75% | 0% | Non-toxic |  | inactive | inactive |  |  | 300 mg/kg | MED (Mus musculus [20]): 300 mg/kg; minimal effective dose (Mus musculus [22]): 300 mg/kg; TD50 [23]: 293 mg/kg; ED50 (Rattus norvegicus [24]): 342 mg/kg; Ratio TD50/ED50 (Mus musculus [25]): 3.79; minimal effective dose (Mus musculus [26]): 100 mg/kg; Activity (Rattus norvegicus [27]): Active; inhibition (INH) (Cytochrome P450 3A4 [28]): 19%; inhibition (INH) (Cytochrome P450 3A4 [29]): 17% |
| CCC1(C)CC(=O)NC1=O (configuration not stated) [ETHOSUXIMIDE] |  |  |  |  |  |  |  | inactive |  |  |  |  |  | Non-toxic |  |  |  | Non-toxic | inactive | 100 mg/kg | ED50 (Rattus norvegicus [30]): > 500 mg/kg; TD50 [31]: > 500 mg/kg; minimal effective dose (Mus musculus [22]): 300 mg/kg; Ratio TD50/ED50 (Rattus norvegicus [32]): >2.99; Time (Rattus norvegicus [33]): 1 h; Time (Rattus norvegicus [34]): 1 h; Time (Rattus norvegicus [35]): 1 h |
| O=C1CC(c2ccccc2Cl)C(=O)N1CN1CCN(c2ncccn2)CC1 (racemic) |  |  | inactive |  |  | inactive |  |  |  | inactive | inactive |  |  |  | inactive | inactive | inactive | Non-toxic | inactive |  | MED (Mus musculus [36]): 300 mg/kg; minimal effective dose (Mus musculus [37]): 100 mg/kg |
